Source: ChEMBL document CHEMBL4251722, “Identification of Ingol and Rhamnofolane Diterpenoids from Euphorbia resinifera and Their Abilities to Induce Lysosomal Biosynthesis” (2018)
Activity calls are given as the source filed them. The rule behind the calls is not given here.

Columns and labels:
HeLa [1] = assay: Induction of lysosomal biosynthesis in human HeLa cells assessed as increase in staining intensity at 40 uM after 3 hrs by LysoTracker Red DND-99 staining based assay relative to control; type: functional
Procedure, shortened: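 HeLa cells given 40 μM for 3 h, then LysoTracker Red staining. Signal intensity is quantified as fold induction relative to DMSO-treated cells. HEP-14 at 40 μM is the positive control. Independent triplicates.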

HeLa [2] = assay: Induction of lysosomal biosynthesis in human HeLa cells assessed as increase in staining intensity after 3 hrs by LysoTracker Red DND-99 staining based assay; type: functional, cell-based
Procedure, shortened: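 HeLa cells exposed 3 h to 10, 20, 40 and 60 μM test agent, then stained with LysoTracker Red. Lysosome induction is read as fold of LysoTracker Red signal over the DMSO negative control, with HEP-14 as positive control. Three independent experiments.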

HeLa [3] = assay: Induction of lysosomal biosynthesis in human HeLa cells assessed as increase in staining intensity at 40 uM by LysoTracker Red DND-99 staining based assay; type: functional, cell-based; settings: TDE = time-dependent effect
Procedure, shortened: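 Time course in HeLa cells at 40 μM over five treatment intervals, followed by LysoTracker Red staining. Output is fold induction of staining versus DMSO control. n = 3 independent experiments.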

HeLa [4] = assay: Up regulation of LAMP1 mRNA expression in human HeLa cells at 40 uM after 3 hrs by TRIzol dye based qRT-PCR analysis; type: functional, cell-based
HeLa [5] = assay: Up regulation of cathepsin B mRNA expression in human HeLa cells at 40 uM after 3 hrs by TRIzol dye based qRT-PCR analysis; type: functional, cell-based
HeLa [6] = assay: Up regulation of cathepsin A mRNA expression in human HeLa cells at 40 uM after 3 hrs by TRIzol dye based qRT-PCR analysis; type: functional, cell-based
HeLa [7] = assay: Up regulation of ATP6V0E1 mRNA expression in human HeLa cells at 40 uM after 3 hrs by TRIzol dye based qRT-PCR analysis; type: functional, cell-based

COc1ccc([C@H](O)C(=O)O[C@@H]2/C(C)=C/[C@@]34O[C@@]3(C[C@H](C)[C@@H]4OC(C)=O)C(=O)[C@H](C)[C@H](OC(C)=O)[C@@H]3[C@H]([C@@H]2OC(C)=O)C3(C)C)cc1
Activity (HeLa [1]): 155.9%
Activity (HeLa [2]): Dose-dependent effect
Activity (HeLa [3]): Tde
Activity (HeLa [4]): Active
Activity (HeLa [5]): Active
Activity (HeLa [6]): Active
Activity (HeLa [7]): Active

COc1ccc(CC(=O)O[C@@H]2/C(C)=C/[C@@]34O[C@@]3(C[C@H](C)[C@@H]4OC(C)=O)C(=O)[C@H](C)[C@H](OC(C)=O)[C@@H]3[C@H]([C@@H]2OC(C)=O)C3(C)C)cc1
Activity (HeLa [1]): 140.7%
Activity (HeLa [2]): Dose-dependent effect
Activity (HeLa [3]): Tde
Activity (HeLa [4]): Active
Activity (HeLa [5]): Active
Activity (HeLa [6]): Active
Activity (HeLa [7]): Active

COc1ccc([C@H](O)C(=O)O[C@@H]2/C(C)=C/[C@@]34O[C@@]3(C[C@@](C)(O)[C@@H]4OC(C)=O)C(=O)[C@H](C)[C@H](OC(C)=O)[C@@H]3[C@H]([C@@H]2OC(C)=O)C3(C)C)cc1
Activity (HeLa [1]): 143.5%
Activity (HeLa [2]): Dose-dependent effect
Activity (HeLa [3]): Tde
Activity (HeLa [4]): Active
Activity (HeLa [5]): Active
Activity (HeLa [6]): Active
Activity (HeLa [7]): Active
